SIRT5 block: SIRT5 desuccinylase inhibitors, primary screen, biochemical, fluorescence imaging, single point, set 5. NAD-dependent protein deacylase sirtuin-5, mitochondrial (Homo sapiens), Q9NXA8. Purified SirT5, succinyl-peptide AMC, trypsin-coupled fluorescence. inhibition, % at 15 µM. 330,000 compounds, 1.1% hits. AID 652115, 2013; in the data active = inhibition above about 15%
DENV2 CPE rescue: inhibitors of DENV2 cytopathic effect, primary screen, cell-based, plate reader, single concentration; 350,000 compounds, 1.7% hits; AID 651640, 2012; CPE inhibition, % at 9.99 µM; DENV2-infected cells, cytopathic effect rescue; in the data active = CPE inhibition above about 20%, passing the limit was not always enough; tested in BHK-21 cells
E-sel inducer: E-selectin induction in HUVECs, primary screen, imaging, HUVEC, immunofluorescence imaging, single point; P16581; activation, % at 7.58 µM; normalized: neutral wells 0, TNF-alpha wells 100; 260,000 compounds, 0.37% hits; AID 686992, 2013;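 active = mean E-selectin-positive cell signal at least 10% of the positive control, reached in at least 60% of replicates, without over 20% cell loss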
Target sequence (P16581 whole entry, looked up): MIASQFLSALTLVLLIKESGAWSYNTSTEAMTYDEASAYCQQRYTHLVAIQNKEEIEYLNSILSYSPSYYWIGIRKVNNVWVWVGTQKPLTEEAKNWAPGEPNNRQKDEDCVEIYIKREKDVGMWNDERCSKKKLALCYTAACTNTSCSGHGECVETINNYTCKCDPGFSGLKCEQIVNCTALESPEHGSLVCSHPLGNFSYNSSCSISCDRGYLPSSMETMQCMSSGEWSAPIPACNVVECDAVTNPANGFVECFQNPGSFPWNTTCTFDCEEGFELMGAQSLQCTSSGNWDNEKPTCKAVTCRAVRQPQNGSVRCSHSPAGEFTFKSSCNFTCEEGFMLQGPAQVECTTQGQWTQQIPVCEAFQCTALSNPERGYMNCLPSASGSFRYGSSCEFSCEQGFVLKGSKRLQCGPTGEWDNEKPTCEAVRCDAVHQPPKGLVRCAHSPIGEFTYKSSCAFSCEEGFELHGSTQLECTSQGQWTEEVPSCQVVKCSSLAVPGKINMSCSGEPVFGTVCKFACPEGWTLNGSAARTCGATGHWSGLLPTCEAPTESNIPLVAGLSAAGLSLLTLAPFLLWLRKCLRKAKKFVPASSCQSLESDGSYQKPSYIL
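Read-out basis: % PE-positive cells; Test system: HUVEC primary endothelial cells; Technique: immunofluorescence imaging; Dosing: single-point compound dose.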
Large screens that a line does not name were inactive. In the library only some 2.9% were active in any assay of this set; here they are far more common.

CCc1nc2ccc(C(=O)Nc3cccc(OCC(=O)N(C)C)c3)cn2c1N(CC)CCN(C)C	none
COC(=O)CNC(=O)CN1C(=O)NC2(CCCc3ccccc32)C1=O (stereo not drawn)	none
CCCCN(Cc1cccs1)S(=O)(=O)c1ccc(-c2ccc(=O)[nH]n2)s1	none (no result: E-sel inducer)
CNC[C@@H]1OCCCC[C@@H](C)Oc2ccc(NS(=O)(=O)c3ccc(F)cc3)cc2C(=O)N([C@H](C)CO)C[C@@H]1C	DENV2 CPE rescue inconclusive
C[C@@H]1CN([C@@H](C)CO)S(=O)(=O)c2ccc(C#CC3CCCC3)cc2O[C@H]1CN(C)C(=O)Cc1ccncc1	none
COc1cc(CCCN2C(=S)NC[C@@H]2Cc2ccccc2)cc(OC)c1OC	none
COc1ccc2c3c([nH]c2c1)[C@H](CO)N(C(=O)Nc1cccc(F)c1)CC31CN(CC2CC2)C1	DENV2 CPE rescue 24.8
C[C@@H]1CCCCO[C@H](CN(C)S(=O)(=O)c2ccc(Cl)cc2)[C@@H](C)CN([C@@H](C)CO)C(=O)c2cc(NS(=O)(=O)c3ccc(F)cc3)ccc2O1	none
COc1ccccc1S(=O)(=O)N(C)C[C@@H]1Oc2cc(C#CCC(C)C)ccc2S(=O)(=O)N([C@H](C)CO)C[C@H]1C	SIRT5 block 28.3, DENV2 CPE rescue inconclusive (no result: E-sel inducer)
CCC1CN2CCc3cc(OC)c(OC)cc3C2CC1CC1c2cc(OC)c(OC)cc2CCN1C(=O)C(Cc1c[nH]c2ccccc12)NC(=O)OC(C)(C)C (stereo not drawn)	none (no result: SIRT5 block)
CC(C)C[C@H](NC(=O)c1nc[nH]c1C(=O)NC1CCNCC1)C(=O)OC(C)(C)C	SIRT5 block 17
COc1ccc(NC(=O)CN(C)CCOc2ccc(Cl)cc2)cc1OC	DENV2 CPE rescue 47
COc1ccc([Si](C)(C)[C@H]2[C@H](CCO)O[C@@]3(C(=O)N(Cc4ccc(NC(C)=O)cc4)c4ccccc43)[C@@H]2C)cc1	SIRT5 block 21 (no result: E-sel inducer)
COc1cc(NC(=O)n2ncc3cc(Cl)ccc32)cc(OC)c1	none
CO[C@@H]1CN(C)C(=O)c2cc(NC(=O)c3cc(C)on3)ccc2OC[C@@H](C)N(C)C[C@@H]1C	none
COc1ccc(CN(C)C[C@@H]2OCCCC[C@H](C)Oc3ccc(NS(=O)(=O)c4ccc(Cl)cc4)cc3C(=O)N([C@@H](C)CO)C[C@H]2C)cc1	DENV2 CPE rescue 31.0 (no result: E-sel inducer)
COc1ccc(OC)c(/C=N\Nc2nccs2)c1	none (no result: E-sel inducer)
Cc1ccc(-c2ccccc2[C@@H]2[C@H](C#N)N(C(=O)Cc3cccnc3)[C@H]2CO)cc1	DENV2 CPE rescue 26
C#CCN(Cc1ccco1)C(=O)c1nnc2c3ccccc3n(S(=O)(=O)c3ccc(C)cc3)c2n1	DENV2 CPE rescue 25 (no result: SIRT5 block)
O=C(O)/C=C/C(=O)Nc1ccc(C2(c3ccc(NC(=O)/C=C/C(=O)O)cc3)c3ccccc3-c3ccccc32)cc1	SIRT5 block 15.7 (no result: E-sel inducer)
C[C@H]1CN([C@@H](C)CO)S(=O)(=O)c2ccc(C#CC3CCCC3)cc2O[C@H]1CN(C)C(=O)Nc1cc(F)ccc1F	none
C=CCN1C(=O)[C@@]2(O[C@@H](CCn3cc([C@H](O)c4ccccc4)nn3)[C@H]([Si](C)(C)c3ccc(OC)cc3)[C@H]2C)c2cc(N3CCOC3=O)ccc21	DENV2 CPE rescue 41.6 (no result: E-sel inducer)
Cc1c(C(=O)Nc2nnc(SCc3ccccc3Cl)s2)cccc1[N+](=O)[O-]	none
Cn1c(=O)c2c(nc(SCCN3CCCCC3)n2C)n(C)c1=O	none (no result: DENV2 CPE rescue, E-sel inducer)
C[C@@H]1CN([C@H](C)CO)C(=O)c2ccccc2-c2ccccc2CO[C@H]1CN(C)C(=O)Nc1ccccc1C(F)(F)F	none (no result: SIRT5 block)
CCOC(=O)c1c(C)[nH]c(C(=O)CN2C(=O)NC(C)(CC(C)C)C2=O)c1C (stereo not drawn)	none (no result: DENV2 CPE rescue, E-sel inducer)
COc1ccc(N(C(=O)c2snc(C(N)=O)c2N)C(C(=O)NC2CCCC2)c2ccc3ncccc3c2)cc1 (stereo not drawn)	none (no result: E-sel inducer)
c1ccc(CNc2ccc3ccccc3n2)nc1	none (no result: E-sel inducer)
COC(=O)c1c(-c2ccc(SC)cc2)sc2ccccc12	DENV2 CPE rescue 74
C[C@H]1CN([C@@H](C)CO)C(=O)c2cccc(NC(=O)Nc3ccc(C(F)(F)F)cc3)c2O[C@H]1CN(C)C(=O)Nc1ccc(C(F)(F)F)cc1	none
O=C(CC1CC1)N1CC2(C1)[C@H](c1ccccc1)[C@H](CO)N2CC1CCOCC1	none
Cc1noc(C)c1NC(=O)N(C)C[C@@H]1Oc2ccc(NC(=O)NC3CCCCC3)cc2C(=O)N([C@@H](C)CO)C[C@H]1C	none

From PubChem
